The target of assay [1] is T1, Sodium channel protein type 5 subunit alpha (Homo sapiens, UniProt Q14524). Briefly: Inhibition of human Nav1.5 expressed in HEK293 cells assessed as inward peak current by ion-works quattro patch clamp electrophysiology method. Summed up: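 Stable HEK293 line expressing human NaV1.5, recorded by population patch clamp on the IonWorks Quattro.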
In assay [2] the target is Sodium channel protein type 9 subunit alpha (Homo sapiens, UniProt Q15858). Kind of assay: Inhibition of human Nav1.7 expressed in HEK293 cells by whole cell patch clamp electrophysiology method. On the technique in general: The patch-clamp technique gives a direct electrical read-out from membranes.
Chain of Sodium channel protein type 9 subunit alpha (Q15858 whole entry): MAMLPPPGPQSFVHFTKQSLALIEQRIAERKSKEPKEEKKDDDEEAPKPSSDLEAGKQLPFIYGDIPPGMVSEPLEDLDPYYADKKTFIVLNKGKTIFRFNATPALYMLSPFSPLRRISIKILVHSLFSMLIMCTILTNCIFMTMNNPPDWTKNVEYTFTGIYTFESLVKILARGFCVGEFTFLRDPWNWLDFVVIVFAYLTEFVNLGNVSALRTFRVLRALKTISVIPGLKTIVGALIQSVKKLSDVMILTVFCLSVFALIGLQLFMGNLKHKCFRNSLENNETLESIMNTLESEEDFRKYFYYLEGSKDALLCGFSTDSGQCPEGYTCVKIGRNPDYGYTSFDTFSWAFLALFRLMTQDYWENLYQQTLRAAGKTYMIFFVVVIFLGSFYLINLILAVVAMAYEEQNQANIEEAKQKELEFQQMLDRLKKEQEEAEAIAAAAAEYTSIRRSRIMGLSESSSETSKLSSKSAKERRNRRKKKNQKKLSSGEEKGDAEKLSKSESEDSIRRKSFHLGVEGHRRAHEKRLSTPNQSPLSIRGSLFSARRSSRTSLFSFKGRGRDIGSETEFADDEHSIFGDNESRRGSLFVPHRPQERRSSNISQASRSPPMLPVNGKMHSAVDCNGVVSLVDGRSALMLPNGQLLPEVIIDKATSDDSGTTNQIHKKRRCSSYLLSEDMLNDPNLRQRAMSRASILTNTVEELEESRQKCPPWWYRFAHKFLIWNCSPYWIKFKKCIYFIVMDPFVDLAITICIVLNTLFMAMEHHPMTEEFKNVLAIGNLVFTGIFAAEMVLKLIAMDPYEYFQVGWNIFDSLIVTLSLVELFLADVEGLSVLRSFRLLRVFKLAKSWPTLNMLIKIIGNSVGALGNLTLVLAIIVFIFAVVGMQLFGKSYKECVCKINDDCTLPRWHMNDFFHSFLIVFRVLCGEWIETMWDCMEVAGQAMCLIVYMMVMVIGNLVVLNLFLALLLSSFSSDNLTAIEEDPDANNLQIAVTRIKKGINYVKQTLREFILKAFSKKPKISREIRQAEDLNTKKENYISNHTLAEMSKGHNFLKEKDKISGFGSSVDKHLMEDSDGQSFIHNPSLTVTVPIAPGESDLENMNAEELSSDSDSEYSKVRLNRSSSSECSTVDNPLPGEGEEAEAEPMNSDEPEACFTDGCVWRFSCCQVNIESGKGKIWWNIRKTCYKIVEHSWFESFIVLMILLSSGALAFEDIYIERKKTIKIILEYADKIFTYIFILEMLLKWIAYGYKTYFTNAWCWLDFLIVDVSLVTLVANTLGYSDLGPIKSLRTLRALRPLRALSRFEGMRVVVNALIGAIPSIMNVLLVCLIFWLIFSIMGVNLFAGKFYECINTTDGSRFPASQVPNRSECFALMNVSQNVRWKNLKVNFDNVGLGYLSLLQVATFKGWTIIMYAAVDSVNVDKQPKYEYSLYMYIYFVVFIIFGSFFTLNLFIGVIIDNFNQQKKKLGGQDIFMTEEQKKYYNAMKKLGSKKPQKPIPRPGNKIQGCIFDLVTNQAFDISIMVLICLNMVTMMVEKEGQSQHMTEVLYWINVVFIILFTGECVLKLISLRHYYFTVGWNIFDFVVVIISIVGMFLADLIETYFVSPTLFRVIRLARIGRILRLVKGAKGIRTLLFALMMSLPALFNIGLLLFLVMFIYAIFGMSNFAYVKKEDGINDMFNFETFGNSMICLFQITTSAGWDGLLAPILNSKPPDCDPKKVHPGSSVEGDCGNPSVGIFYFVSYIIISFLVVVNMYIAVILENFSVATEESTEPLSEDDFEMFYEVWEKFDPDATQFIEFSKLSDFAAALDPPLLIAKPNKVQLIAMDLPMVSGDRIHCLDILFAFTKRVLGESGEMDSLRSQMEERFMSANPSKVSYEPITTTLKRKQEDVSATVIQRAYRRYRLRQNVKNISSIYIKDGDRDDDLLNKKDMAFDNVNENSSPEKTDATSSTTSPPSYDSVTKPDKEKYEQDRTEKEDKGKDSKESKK
For assay [3], the target named is T1, Sodium channel protein type 5 subunit alpha. Briefly: Inhibition of human Nav1.5 expressed in HEK293 cells by whole cell patch clamp electrophysiology method. Summed up: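 Stable HEK293 line expressing human NaV1.5. Peptides were used only at >95% purity with the correct m/z, and were quantified by chemiluminescent nitrogen detection against a caffeine standard curve.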

Positions of bridges follow the written chain, without caps; N, C: chain ends. Residues, ends and D or L forms follow the SMILES beside them.

T1 sequence (Q14524 whole entry): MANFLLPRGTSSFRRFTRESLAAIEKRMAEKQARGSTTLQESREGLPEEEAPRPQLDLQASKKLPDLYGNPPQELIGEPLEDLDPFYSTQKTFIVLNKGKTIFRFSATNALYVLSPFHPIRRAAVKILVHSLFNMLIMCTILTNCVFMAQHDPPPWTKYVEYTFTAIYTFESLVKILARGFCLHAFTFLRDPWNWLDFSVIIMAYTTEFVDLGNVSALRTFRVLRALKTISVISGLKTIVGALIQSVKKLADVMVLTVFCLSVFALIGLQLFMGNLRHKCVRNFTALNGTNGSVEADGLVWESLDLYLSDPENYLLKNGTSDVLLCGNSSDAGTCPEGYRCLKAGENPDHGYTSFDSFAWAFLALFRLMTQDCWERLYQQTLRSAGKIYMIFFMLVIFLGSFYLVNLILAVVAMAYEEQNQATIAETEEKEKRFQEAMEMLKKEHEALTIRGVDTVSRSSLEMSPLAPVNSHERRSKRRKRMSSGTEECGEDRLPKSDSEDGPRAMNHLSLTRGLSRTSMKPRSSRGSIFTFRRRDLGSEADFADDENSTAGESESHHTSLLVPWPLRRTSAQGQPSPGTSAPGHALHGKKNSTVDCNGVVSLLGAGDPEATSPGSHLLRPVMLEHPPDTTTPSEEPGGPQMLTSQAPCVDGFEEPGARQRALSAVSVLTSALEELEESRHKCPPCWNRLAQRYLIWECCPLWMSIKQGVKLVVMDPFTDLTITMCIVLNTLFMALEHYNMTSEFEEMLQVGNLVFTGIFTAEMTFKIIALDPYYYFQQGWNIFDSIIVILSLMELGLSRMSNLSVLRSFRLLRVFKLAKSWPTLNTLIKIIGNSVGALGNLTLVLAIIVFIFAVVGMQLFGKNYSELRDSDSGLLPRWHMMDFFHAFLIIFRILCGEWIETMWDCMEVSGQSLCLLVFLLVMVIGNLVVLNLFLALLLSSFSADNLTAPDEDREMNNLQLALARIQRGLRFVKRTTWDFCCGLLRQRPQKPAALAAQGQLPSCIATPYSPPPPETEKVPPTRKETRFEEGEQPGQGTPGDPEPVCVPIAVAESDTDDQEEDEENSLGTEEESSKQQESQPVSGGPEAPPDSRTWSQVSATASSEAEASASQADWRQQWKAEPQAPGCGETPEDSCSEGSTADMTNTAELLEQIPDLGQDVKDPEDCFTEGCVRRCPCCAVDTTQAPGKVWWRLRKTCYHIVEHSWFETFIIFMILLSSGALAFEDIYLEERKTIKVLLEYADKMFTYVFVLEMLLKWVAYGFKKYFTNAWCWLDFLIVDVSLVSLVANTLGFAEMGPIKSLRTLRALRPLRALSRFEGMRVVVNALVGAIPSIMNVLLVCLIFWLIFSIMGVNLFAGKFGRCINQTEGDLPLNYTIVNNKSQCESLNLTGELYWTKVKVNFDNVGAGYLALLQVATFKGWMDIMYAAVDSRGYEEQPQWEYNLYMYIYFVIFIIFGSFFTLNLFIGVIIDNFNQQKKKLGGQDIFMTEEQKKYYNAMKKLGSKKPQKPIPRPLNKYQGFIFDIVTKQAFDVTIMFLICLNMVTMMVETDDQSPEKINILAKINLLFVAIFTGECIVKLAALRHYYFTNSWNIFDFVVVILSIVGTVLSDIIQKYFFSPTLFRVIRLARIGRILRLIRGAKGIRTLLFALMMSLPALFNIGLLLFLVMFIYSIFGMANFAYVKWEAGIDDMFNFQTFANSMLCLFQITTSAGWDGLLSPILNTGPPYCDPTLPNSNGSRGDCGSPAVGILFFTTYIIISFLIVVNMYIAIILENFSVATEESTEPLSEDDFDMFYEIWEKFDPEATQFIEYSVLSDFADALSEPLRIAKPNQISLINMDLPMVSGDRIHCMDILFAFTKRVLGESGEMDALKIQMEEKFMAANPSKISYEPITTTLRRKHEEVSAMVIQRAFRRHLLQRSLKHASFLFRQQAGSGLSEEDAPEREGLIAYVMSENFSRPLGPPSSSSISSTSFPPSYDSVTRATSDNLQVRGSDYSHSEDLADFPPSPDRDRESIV

For orientation: IC50 means the point on the concentration scale where inhibition reaches its midpoint. For the compound `CC[C@H](C)[C@@H]1NC(=O)[C@@H]2CSSC[C@@H]3NC(=O)[C@H](C(C)C)NC(=O)[C@H](CC(C)C)NC(=O)[C@H](CC(N)=O)NC(=O)[C@@H]4CCCN4C(=O)[C@H](CCCNC(=N)N)NC(=O)[C@H](CSSC[C@H](NC(=O)[C@@H](N)CC(=O)O)C(=O)N[C@@H](CC(C)C)C(=O)NCC(=O)N[C@@H](Cc4ccccc4)C(=O)N[C@@H](CCSC)C(=O)N[C@@H](CCCNC(=N)N)C(=O)N[C@@H](CCCCN)C(=O)N2)NC(=O)[C@H](CSSC[C@@H](C(=O)N[C@@H](CCCCN)C(=O)N[C@@H](Cc2ccc(O)cc2)C(=O)N[C@H](C(=O)N[C@@H](Cc2ccccc2)C(=O)N[C@@H](Cc2c[nH]c4ccccc24)C(N)=O)C(C)C)NC(=O)[C@H](Cc2c[nH]c4ccccc24)NC(=O)[C@H](CCCCN)NC(=O)[C@H](Cc2c[nH]cn2)NC(=O)[C@H]([C@@H](C)O)NC(=O)[C@H](CCCNC(=N)N)NC(=O)[C@H](CO)NC3=O)NC(=O)[C@H](CCCCN)NC(=O)[C@H](CC(=O)O)NC(=O)[C@H](CC(N)=O)NC(=O)[C@H](CC(=O)O)NC(=O)[C@@H]2CCCN2C1=O`, the figures for the IC50 in assay [1], in assay [2] and in assay [3] were more than 5000 nM, 10 nM and 2700 nM, respectively.
`CC[C@H](C)[C@@H]1NC(=O)[C@@H]2CSSC[C@@H]3NC(=O)[C@H](C(C)C)NC(=O)[C@H](CC(C)C)NC(=O)[C@H](CC(N)=O)NC(=O)[C@@H]4CCCN4C(=O)[C@H](CCCNC(=N)N)NC(=O)[C@H](CSSC[C@H](NC(=O)[C@@H](N)CC(=O)O)C(=O)N[C@@H](CCC(=O)O)C(=O)NCC(=O)N[C@@H](Cc4ccccc4)C(=O)N[C@@H](CCSC)C(=O)N[C@@H](CCCNC(=N)N)C(=O)N[C@@H](CCCCN)C(=O)N2)NC(=O)[C@H](CSSC[C@@H](C(=O)N[C@@H](CCCCN)C(=O)N[C@@H](Cc2ccc(O)cc2)C(=O)N[C@H](C(=O)N[C@@H](Cc2ccccc2)C(N)=O)C(C)C)NC(=O)[C@H](Cc2c[nH]c4ccccc24)NC(=O)[C@H](CCCCN)NC(=O)[C@H](Cc2cnc[nH]2)NC(=O)[C@H]([C@@H](C)O)NC(=O)[C@H](CCCNC(=N)N)NC(=O)[C@H](CO)NC3=O)NC(=O)[C@H](CCCCN)NC(=O)[C@H](CC(=O)O)NC(=O)[C@H](CC(N)=O)NC(=O)[C@H](CC(=O)O)NC(=O)[C@@H]2CCCN2C1=O` (H-DCEGFMRKCIPDNDKCCRPNLVCSRTHKWCKYVF-NH2; disulfide 2-17, 9-23, 16-30): the IC50 in assay [1] is more than 5000 nM.
